Calls of active or inactive are those of the source. The rule behind the calls is not given here. Peptide text beside a SMILES is read from it.

The term IC50 denotes the concentration that gives 50% inhibition. A lower IC50 goes with inhibition by little substance. By pA2 is commonly meant the negative logarithm of the molar antagonist concentration that doubles the agonist concentration needed for the same response. The low end stands for lower antagonist potency, the high end for higher antagonist potency.

Assay [1] has as its target T1, Adenylate cyclase (Rattus norvegicus) (UniProt D4A3N4+P26770+Q04400+P26769+Q03343+P40146+Q8CFM9+P21932). Briefly: Adenylate cyclase stimulation; Inactive up to 100 uM. It counts as protein assay.
Assay [2] addresses T1, Adenylate cyclase (Rattus norvegicus). Nature of the assay: Maximum stimulation of adenylate cyclase. In kind it is protein assay.
Assay [3] addresses Glucagon receptor (Rattus norvegicus) (UniProt P30082). Briefly: Relative binding by measuring competition for glucagon receptor between [125]glucagon and the compound. In outline: (§1)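 Incubation 10 min at 30 °C, then ice cooling and filtration on 0.45 μm cellulose acetate, gamma counting. Nonspecific binding taken with 1024 nM unlabeled peptide and subtracted. Read as % inhibition of specific binding. Triplicates, repeated twice.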

Another assay addresses Glucagon receptor (Rattus norvegicus, UniProt P30082). Briefly: IC50 value was expressed as inhibition of [125]glucagon specific binding. The method, boiled down:
as §1

Assay [4] in a line: A dose-response plot was obtained by determining the response when the concentration of glucagon was varied while the concentration was kept same.

Sequence of Glucagon receptor (Rattus norvegicus) (P30082 whole entry): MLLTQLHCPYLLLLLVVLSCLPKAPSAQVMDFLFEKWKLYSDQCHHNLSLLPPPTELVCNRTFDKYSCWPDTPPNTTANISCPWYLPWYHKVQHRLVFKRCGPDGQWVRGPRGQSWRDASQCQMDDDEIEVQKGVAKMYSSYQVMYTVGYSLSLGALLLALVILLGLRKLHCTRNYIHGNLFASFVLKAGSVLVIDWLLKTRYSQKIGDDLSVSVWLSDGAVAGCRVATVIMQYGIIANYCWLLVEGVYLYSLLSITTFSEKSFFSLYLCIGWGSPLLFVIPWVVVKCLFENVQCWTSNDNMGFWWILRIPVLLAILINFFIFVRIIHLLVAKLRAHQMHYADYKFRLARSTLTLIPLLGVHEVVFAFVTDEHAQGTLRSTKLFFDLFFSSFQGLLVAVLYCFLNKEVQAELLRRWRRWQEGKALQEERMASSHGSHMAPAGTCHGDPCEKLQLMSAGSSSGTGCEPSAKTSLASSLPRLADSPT
Sequence of Glucagon receptor (P30082 whole entry): as above

`CC(=O)N[C@@H](Cc1ccccc1)C(=O)N[C@H]1CSSC[C@@H](C(=O)N[C@@H](Cc2ccc(O)cc2)C(=O)N[C@@H](CC(C)C)C(N)=O)NC(=O)[C@H](CO)NC(=O)[C@H](Cc2ccc(O)cc2)NC(=O)[C@H](CC(=O)O)NC(=O)[C@H](CO)NC1=O` (HELM PEPTIDE1{[ac].F.C.S.D.Y.S.C.Y.L.[am]}$PEPTIDE1,PEPTIDE1,3:R3-8:R3$$$V2.0): in assay [1], the IA result was “Inactive up to 100 uM”. This compound also returned a Max stimulation in assay [2] of 0%. In addition, the Relative binding in assay [3] was determined as 24%.
On to `CSCC[C@H](NC(=O)[C@H](CC(C)C)NC(=O)[C@H](Cc1c[nH]c2ccccc12)NC(=O)[C@H](CCC(N)=O)NC(=O)[C@@H](NC(=O)[C@H](Cc1ccccc1)NC(=O)[C@H](CC(=O)O)NC(=O)[C@H](CCC(N)=O)NC(=O)[C@H](C)NC(=O)[C@H](CCCN=C(N)N)NC(=O)[C@H](CCCN=C(N)N)NC(C)=O)C(C)C)C(=O)N[C@@H](CC(N)=O)C(=O)N[C@H](C(N)=O)[C@@H](C)O`, for which the IA entry in assay [1] was “Inactive up to 100 uM”. In assay [2], this compound showed a Max stimulation of 0%. In addition, the Relative binding in assay [3] was determined as 0.065%.
The matching figures for `CC(=O)N[C@@H](Cc1ccccc1)C(=O)N[C@@H](CS)C(=O)N[C@@H](CO)C(=O)N[C@@H](CC(=O)O)C(=O)N[C@@H](Cc1ccc(O)cc1)C(=O)N[C@@H](CO)C(=O)N[C@@H](CS)C(=O)N[C@@H](Cc1ccc(O)cc1)C(=O)N[C@@H](CC(C)C)C(=O)N[C@@H](CC(=O)O)C(N)=O` (Ac-FCSDYSCYLD-NH2): “Inactive up to 100 uM”, 0% and 56%.
For `CC(=O)N[C@@H](Cc1ccccc1)C(=O)N[C@@H](CS)C(=O)N[C@@H](CO)C(=O)N[C@@H](CC(=O)O)C(=O)N[C@@H](Cc1ccc(O)cc1)C(=O)N[C@@H](CO)C(=O)N[C@@H](CS)C(=O)N[C@@H](Cc1ccc(O)cc1)C(=O)N[C@@H](CC(C)C)C(N)=O` (Ac-FCSDYSCYL-NH2), in that order: “Inactive up to 100 uM”, 0% and 24%.
The matching figures for `CC(=O)N[C@@H](Cc1ccccc1)C(=O)N[C@H]1CSSC[C@@H](C(=O)N[C@@H](CCCCN)C(=O)N[C@@H](Cc2ccc(O)cc2)C(=O)N[C@@H](CC(C)C)C(N)=O)NC(=O)[C@H](Cc2ccc(O)cc2)NC(=O)[C@H](CC(=O)O)NC(=O)[C@H](CO)NC1=O` (HELM PEPTIDE1{[ac].F.C.S.D.Y.C.K.Y.L.[am]}$PEPTIDE1,PEPTIDE1,3:R3-7:R3$$$V2.0): “Inactive up to 100 uM”, 0% and 62%.
In the case of `CSCC[C@H](NC(=O)[C@H](CC(C)C)NC(=O)[C@H](Cc1c[nH]c2ccccc12)NC(=O)[C@H](CCC(N)=O)NC(=O)[C@@H](NC(=O)[C@H](Cc1ccccc1)NC(=O)[C@H](CC(=O)O)NC(=O)[C@H](CCC(N)=O)NC(=O)[C@H](C)NC(=O)[C@H](CCCNC(=N)N)NC(=O)[C@H](CCCNC(=N)N)NC(=O)[C@H](CO)NC(=O)[C@H](CC(=O)O)NC(=O)[C@H](CC(C)C)NC(=O)[C@H](Cc1ccc2ccccc2c1)NC(=O)[C@H](CCCCN)NC(=O)[C@H](CO)NC(=O)[C@H](Cc1ccc2ccccc2c1)NC(C)=O)C(C)C)C(=O)N[C@@H](CC(N)=O)C(=O)N[C@H](C(N)=O)[C@@H](C)O` (HELM PEPTIDE1{[ac].[O=C([C@H](Cc1ccc2ccccc2c1)N[*:1])[*:2]].S.K.[O=C([C@H](Cc1ccc2ccccc2c1)N[*:1])[*:2]].L.D.S.R.R.A.Q.D.F.V.Q.W.L.M.N.T.[am]}$$$$V2.0), on Glucagon receptor, the IC50 was determined as 800 nM.
Take `CSCC[C@H](NC(=O)[C@H](CC(C)C)NC(=O)[C@H](Cc1c[nH]c2ccccc12)NC(=O)[C@H](CCC(N)=O)NC(=O)[C@@H](NC(=O)[C@H](Cc1ccccc1)NC(=O)[C@H](CC(=O)O)NC(=O)[C@H](CCC(N)=O)NC(=O)[C@H](C)NC(=O)[C@H](CCCNC(=N)N)NC(=O)[C@H](CCCNC(=N)N)NC(C)=O)C(C)C)C(=O)N[C@@H](CC(N)=O)C(=O)N[C@H](C(N)=O)[C@@H](C)O`: at Glucagon receptor, the 50% inhibitory concentration (IC50) was 2300 nM. Against the preceding compound, the IC50 is about 2.9-fold higher.
`CC(=O)N[C@@H](Cc1ccccc1)C(=O)N[C@@H](CS)C(=O)N[C@@H](CO)C(=O)N[C@@H](CC(=O)O)C(=O)N[C@@H](Cc1ccc(O)cc1)C(=O)N[C@@H](CS)C(=O)N[C@@H](CCCCN)C(=O)N[C@@H](Cc1ccc(O)cc1)C(=O)N[C@@H](CC(C)C)C(N)=O` (Ac-FCSDYCKYL-NH2): the IA entry in assay [1] was “Inactive up to 100 uM”. Besides, the Max stimulation in assay [2] is 0%. Moreover, the Relative binding in assay [3] was 30%.
For `CSCC[C@H](NC(=O)[C@H](CC(C)C)NC(=O)[C@H](Cc1c[nH]c2ccccc12)NC(=O)[C@H](CCC(N)=O)NC(=O)[C@@H](NC(=O)[C@H](Cc1ccccc1)NC(=O)[C@H](CC(=O)O)NC(=O)[C@H](CCC(N)=O)NC(=O)[C@H](C)NC(=O)[C@H](CCCNC(=N)N)NC(=O)[C@H](CCCNC(=N)N)NC(=O)[C@H](CO)NC(=O)[C@H](CC(=O)O)NC(=O)[C@H](CC(C)C)NC(=O)[C@H](Cc1ccc(O)cc1)NC(=O)[C@H](CCCCN)NC(=O)[C@H](CO)NC(=O)[C@H](Cc1ccc(O)cc1)NC(=O)CCCCCc1ccccc1)C(C)C)C(=O)N[C@@H](CC(N)=O)C(=O)N[C@H](C(N)=O)[C@@H](C)O` (HELM PEPTIDE1{[O=C(CCCCCc1ccccc1)[*:2]].Y.S.K.Y.L.D.S.R.R.A.Q.D.F.V.Q.W.L.M.N.T.[am]}$$$$V2.0), at Glucagon receptor, the IC50 was 131 nM.
In assay [4], “Ac-YSKYLDSRRAQDFVQWLMNT-NH2 [listing 1 of 2 here]” returned a pA2 of 7.44.
For “Ac-YSKYLDSRRAQDFVQWLMNT-NH2 [listing 2 of 2 here]”, at Glucagon receptor, the IC50 stood at 60 nM.
As for `CC(=O)N[C@@H]1CSSC[C@H](C(N)=O)NC(=O)[C@@H](Cc2ccc(O)cc2)NC(=O)[C@H](CCCCN)NC(=O)[C@@H](CO)NC(=O)[C@H](Cc2ccc(O)cc2)NC1=O`, the IA entry in assay [1] is “Inactive up to 100 uM”. Moreover, in assay [2], the Max stimulation is 0%. Moreover, the Relative binding in assay [3] worked out at 0%.
Take `CC(=O)N[C@@H](Cc1ccccc1)C(=O)N[C@H]1CSSC[C@@H](C(=O)N[C@@H](Cc2ccc(O)cc2)C(=O)N[C@@H](CC(C)C)C(=O)N[C@@H](CC(=O)O)C(N)=O)NC(=O)[C@H](CO)NC(=O)[C@H](Cc2ccc(O)cc2)NC(=O)[C@H](CC(=O)O)NC(=O)[C@H](CO)NC1=O` (HELM PEPTIDE1{[ac].F.C.S.D.Y.S.C.Y.L.D.[am]}$PEPTIDE1,PEPTIDE1,3:R3-8:R3$$$V2.0): in assay [1], the IA entry is “Inactive up to 100 uM”. In assay [2], the Max stimulation turned out to be 0%. For the same compound, the Relative binding in assay [3] is 30%.
For `CC(=O)N[C@@H](CS)C(=O)N[C@@H](Cc1ccc(O)cc1)C(=O)N[C@@H](CO)C(=O)N[C@@H](CCCCN)C(=O)N[C@@H](Cc1ccc(O)cc1)C(=O)N[C@@H](CS)C(N)=O` (Ac-CYSKYC-NH2), in that order: “Inactive up to 100 uM”, 0% and 0%.
Turning to `CSCC[C@H](NC(=O)[C@H](CC(C)C)NC(=O)[C@H](Cc1c[nH]c2ccccc12)NC(=O)[C@H](CCC(N)=O)NC(=O)[C@@H](NC(=O)[C@H](Cc1ccccc1)NC(=O)[C@H](CC(=O)O)NC(=O)[C@H](CCC(N)=O)NC(=O)[C@H](C)NC(=O)[C@H](CCCN=C(N)N)NC(=O)[C@H](CCCN=C(N)N)NC(=O)[C@H](CO)NC(=O)[C@H](CC(=O)O)NC(=O)[C@H](CC(C)C)NC(=O)[C@H](Cc1ccc(O)cc1)NC(=O)[C@H](CCCCN)NC(=O)[C@H](CO)NC(=O)[C@H](Cc1ccc(O)cc1)NC(=O)CCCc1ccccc1)C(C)C)C(=O)N[C@@H](CC(N)=O)C(=O)N[C@H](C(N)=O)[C@@H](C)O` (HELM PEPTIDE1{[O=C(CCCc1ccccc1)[*:2]].Y.S.K.Y.L.D.S.R.R.A.Q.D.F.V.Q.W.L.M.N.T.[am]}$$$$V2.0), in assay [4], the pA2 turned out to be 7.38.
As to `CC(=O)N[C@@H](Cc1ccccc1)C(=O)N[C@H](C(=O)N[C@@H](CO)C(=O)N[C@H]1CSSC[C@@H](C(=O)N[C@@H](CC(=O)O)C(N)=O)NC(=O)[C@H](Cc2ccc(O)cc2)NC(=O)[C@H](CCCCN)NC(=O)[C@H](CO)NC(=O)[C@H](Cc2ccc(O)cc2)NC1=O)[C@@H](C)O` (HELM PEPTIDE1{[ac].F.T.S.C.Y.S.K.Y.C.D.[am]}$PEPTIDE1,PEPTIDE1,5:R3-10:R3$$$V2.0), in assay [1], the IA result is “Inactive up to 100 uM”. Moreover, the Max stimulation in assay [2] is 0%. The Relative binding in assay [3] turned out to be 43%.
For the compound `CSCC[C@H](NC(=O)[C@H](CC(C)C)NC(=O)[C@H](Cc1c[nH]c2ccccc12)NC(=O)[C@H](CCC(N)=O)NC(=O)[C@@H](NC(=O)[C@H](Cc1ccccc1)NC(=O)[C@H](CC(=O)O)NC(=O)[C@H](CCC(N)=O)NC(=O)[C@H](C)NC(=O)[C@H](CCCNC(=N)N)NC(=O)[C@H](CCCNC(=N)N)NC(=O)[C@H](CO)NC(=O)[C@H](CC(=O)O)NC(=O)[C@H](CC(C)C)NC(=O)[C@H](Cc1ccc(O)cc1)NC(=O)[C@H](CCCCN)NC(=O)[C@H](CO)NC(=O)[C@H](Cc1ccc(O)cc1)NC(=O)CCCc1ccccc1)C(C)C)C(=O)N[C@@H](CC(N)=O)C(=O)N[C@H](C(N)=O)[C@@H](C)O` (HELM PEPTIDE1{[O=C(CCCc1ccccc1)[*:2]].Y.S.K.Y.L.D.S.R.R.A.Q.D.F.V.Q.W.L.M.N.T.[am]}$$$$V2.0), the IC50 on Glucagon receptor came out at 21.2 nM.
As to `CC(=O)N[C@@H](Cc1ccccc1)C(=O)N[C@H](C(=O)N[C@@H](CO)C(=O)N[C@@H](CS)C(=O)N[C@@H](Cc1ccc(O)cc1)C(=O)N[C@@H](CO)C(=O)N[C@@H](CCCCN)C(=O)N[C@@H](Cc1ccc(O)cc1)C(=O)N[C@@H](CS)C(=O)N[C@@H](CC(=O)O)C(N)=O)[C@@H](C)O` (Ac-FTSCYSKYCD-NH2), the IA entry in assay [1] is “Inactive up to 100 uM”. Also, the Max stimulation in assay [2] is 0%. Besides, the Relative binding in assay [3] is 32%.

(Values after ChEMBL document CHEMBL1134405 (J Med Chem, 2001).)
